The record followed here is ChEMBL document CHEMBL4627281, “A small molecule inhibitor of PCSK9 that antagonizes LDL receptor binding via interaction with a cryptic PCSK9 binding groove” (Bioorg Med Chem, 2020).

The data set can be described thus: Terminal half life in CD1 mouse at 0.4 mg/kg, iv administered as cassette dose measured upto 24 hrs by LC-MS/MS analysis. In kind it is ADME, organism-based. To be noted: in vivo, read-out: beta t1/2 (converted). The essentials: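 Male CD1 mice (second cassette 28–29 g, 7–8 weeks) given one IV 5-in-1 cassette at 0.4 mg/kg per compound in 5% DMAC/5% Solutol HS15/90% saline. Blood (~20 µL) into K2EDTA from the facial vein at 0.083–24 h, terminal bleed by cardiac puncture under isoflurane. Blood diluted with deionised water, stored at −80 °C, analysed by positive-ESI mass spectrometry.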

`Cc1cn(-c2cc(CN3CCC[C@H](N)C3)cc(NC(=O)c3ccc(C)c(Oc4ccccc4)c3)c2)cn1`: the half-life was 25.7 h.
